Measured values published in ChEMBL document CHEMBL5674883, “The Heterochromatin Landscape in Migrating Cells and the Importance of H3K27me3 for Associated Transcriptome Alterations” (Cells, 2018).

Tests used:
Type in all cases: cell-based
[1] = target: Histone-lysine N-methyltransferase EZH2 (Mus musculus) (UniProt Q61188); assay: Inhibition of EZH2 in mouse B16-F1 migrating cells assessed as fold change in H3K27me3-independent regulated Selenbp1-mRNA expression at 3 uM measured by […] analysis relative to control cells
Procedure, shortened: (§1)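 Confluent B16-F1 cells on fibronectin-coated plates were scratched at multiple sites, washed once with DMEM and left to migrate 3 h in growth medium (37 °C, 7% CO2); unscratched cells served as control. GSK343 (3 µM) was added 3 h before lysis. Poly A mRNA was sequenced (RNA-seq), with 5 replicates for untreated and 3 for treated cells. Differential expression was called by linear model with batch correction, at FDR <0.05 and fold change ≥1.3.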

[2] = target: Histone-lysine N-methyltransferase EZH2 (Mus musculus) (UniProt Q61188); assay: Inhibition of EZH2 in mouse B16-F1 migrating cells assessed as fold change in H3K27me3-independent regulated Aldoc-mRNA expression at 3 uM measured by […] analysis relative to control cells; procedure, shortened: as §1
[3] = target: Histone-lysine N-methyltransferase EZH2 (Mus musculus) (UniProt Q61188); assay: Inhibition of EZH2 in mouse B16-F1 migrating cells assessed as fold change in H3K27me3-independent regulated Fam214b-mRNA expression at 3 uM measured by […] analysis relative to control cells; procedure, shortened: as §1
[4] = target: Histone-lysine N-methyltransferase EZH2 (Mus musculus) (UniProt Q61188); assay: Inhibition of EZH2 in mouse B16-F1 migrating cells assessed as fold change in H3K27me3-independent regulated Dlx6-mRNA expression at 3 uM measured by […] analysis relative to control cells; procedure, shortened: as §1
[5] = target: Histone-lysine N-methyltransferase EZH2 (Mus musculus) (UniProt Q61188); assay: Inhibition of EZH2 in mouse B16-F1 migrating cells assessed as fold change in H3K27me3-buffered regulated Rap2a-mRNA expression at 3 uM measured by […] analysis relative to control cells
Procedure, shortened: (§2)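 Confluent B16-F1 cells on fibronectin-coated plates, cultured at 37 °C and 7% CO2, were scratched at multiple sites to induce migration. They were then held 3 h in growth medium containing 3 µM GSK343, with the inhibitor added 3 h before lysis. Unscratched cells served as controls. Poly A mRNA was analysed by RNA-seq (n=3 GSK343, n=5 controls). Linear models removed batch effects, and buffered genes were those altered only under GSK343 (FDR <0.05, fold change >1.3).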

[6] = target: Histone-lysine N-methyltransferase EZH2 (Mus musculus) (UniProt Q61188); assay: Inhibition of EZH2 in mouse B16-F1 migrating cells assessed as fold change in H3K27me3-buffered regulated Dzip3-mRNA expression at 3 uM measured by […] analysis relative to control cells; procedure, shortened: as §2
[7] = target: Histone-lysine N-methyltransferase EZH2 (Mus musculus) (UniProt Q61188); assay: Inhibition of EZH2 in mouse B16-F1 migrating cells assessed as fold change in H3K27me3-buffered regulated Zc3h7a-mRNA expression at 3 uM measured by […] analysis relative to control cells; procedure, shortened: as §1
[8] = target: Histone-lysine N-methyltransferase EZH2 (Mus musculus) (UniProt Q61188); assay: Inhibition of EZH2 in mouse B16-F1 migrating cells assessed as fold change in H3K27me3-buffered regulated Cntrob-mRNA expression at 3 uM measured by […] analysis relative to control cells; procedure, shortened: as §2
[9] = target: Histone-lysine N-methyltransferase EZH2 (Mus musculus) (UniProt Q61188); assay: Inhibition of EZH2 in mouse B16-F1 migrating cells assessed as fold change in H3K27me3-buffered regulated Clk1-mRNA expression at 3 uM measured by […] analysis relative to control cells; procedure, shortened: as §2
[10] = target: T1, RNA polymerase II (Mus musculus) (UniProt P08775+Q8CFI7+P97760+A0A3Q4L2S8+Q80UW8+P61219+P62488+Q923G2+P60898+O08740+Q63871+P62876); assay: Inhibition of RNA polymerase II in mouse B16-F1 migrating cells assessed as fold change in Fosb-RNA stability at 0.1 mM measured by ChIP-seq analysis relative to control cells
[11] = target: T1, RNA polymerase II (Mus musculus); assay: Inhibition of RNA polymerase II in mouse B16-F1 migrating cells assessed as fold change in Pgp-RNA stability at 0.1 mM measured by […] analysis relative to control cells
[12] = target: T1, RNA polymerase II (Mus musculus); assay: Inhibition of RNA polymerase II in mouse B16-F1 migrating cells assessed as fold change in Sh3bgrl3-RNA stability at 0.1 mM measured by […] analysis relative to control cells
[13] = target: T1, RNA polymerase II (Mus musculus); assay: Inhibition of RNA polymerase II in mouse B16-F1 migrating cells assessed as fold change in G6pc3-RNA stability at 0.1 mM measured by ChIP-seq analysis relative to control cells
Procedure, shortened: (§3)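 Mouse B16-F1 melanoma cells grown to confluence on fibronectin in DMEM/10% FCS at 37 °C, 7% CO2. Migration induced by multiple scratches and 3 h incubation; unscratched controls. DRB 0.1 mM added 3 h before lysis. RNA from poly A-selected mRNA was sequenced (RNA-seq, three replicates per DRB group). Fold change computed for DRB-treated migrating vs DRB-treated control cells; cutoffs fold change >1.3, FDR <0.05.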

[14] = target: T1, RNA polymerase II (Mus musculus); assay: Inhibition of RNA polymerase II in mouse B16-F1 migrating cells assessed as fold change in Kcnab2-RNA stability at 0.1 mM measured by […] analysis relative to control cells; procedure, shortened: as §3
[15] = target: T1, RNA polymerase II (Mus musculus); assay: Inhibition of RNA polymerase II in mouse B16-F1 migrating cells assessed as fold change in Stx8-RNA stability at 0.1 mM measured by […] analysis relative to control cells
[16] = target: T1, RNA polymerase II (Mus musculus); assay: Inhibition of RNA polymerase II in mouse B16-F1 migrating cells assessed as fold change in Nae1-RNA stability at 0.1 mM measured by ChIP-seq analysis relative to control cells
[17] = target: T1, RNA polymerase II (Mus musculus); assay: Inhibition of RNA polymerase II in mouse B16-F1 migrating cells assessed as fold change in Lamp2-RNA stability at 0.1 mM measured by ChIP-seq analysis relative to control cells
[18] = target: T1, RNA polymerase II (Mus musculus); assay: Inhibition of RNA polymerase II in mouse B16-F1 migrating cells assessed as fold change in Eif2s3x-RNA stability at 0.1 mM measured by […] analysis relative to control cells; procedure, shortened: as §3
[19] = target: T1, RNA polymerase II (Mus musculus); assay: Inhibition of RNA polymerase II in mouse B16-F1 migrating cells assessed as fold change in Gtf3c4-RNA stability at 0.1 mM measured by ChIP-seq analysis relative to control cells
[20] = target: T1, RNA polymerase II (Mus musculus); assay: Inhibition of RNA polymerase II in mouse B16-F1 migrating cells assessed as fold change in Cbx1-RNA stability at 0.1 mM measured by […] analysis relative to control cells
[21] = target: T1, RNA polymerase II (Mus musculus); assay: Inhibition of RNA polymerase II in mouse B16-F1 migrating cells assessed as fold change in Xpo1-RNA stability at 0.1 mM measured by […] analysis relative to control cells
[22] = target: T1, RNA polymerase II (Mus musculus); assay: Inhibition of RNA polymerase II in mouse B16-F1 migrating cells assessed as fold change in AU019823-RNA stability at 0.1 mM measured by […] analysis relative to control cells
[23] = target: T1, RNA polymerase II (Mus musculus); assay: Inhibition of RNA polymerase II in mouse B16-F1 migrating cells assessed as fold change in Abi1-RNA stability at 0.1 mM measured by […] analysis relative to control cells
[24] = target: T1, RNA polymerase II (Mus musculus); assay: Inhibition of RNA polymerase II in mouse B16-F1 migrating cells assessed as fold change in Dock10-RNA stability at 0.1 mM measured by ChIP-seq analysis relative to control cells

Histone-lysine N-methyltransferase EZH2 (Mus musculus), sequence (Q61188 whole entry): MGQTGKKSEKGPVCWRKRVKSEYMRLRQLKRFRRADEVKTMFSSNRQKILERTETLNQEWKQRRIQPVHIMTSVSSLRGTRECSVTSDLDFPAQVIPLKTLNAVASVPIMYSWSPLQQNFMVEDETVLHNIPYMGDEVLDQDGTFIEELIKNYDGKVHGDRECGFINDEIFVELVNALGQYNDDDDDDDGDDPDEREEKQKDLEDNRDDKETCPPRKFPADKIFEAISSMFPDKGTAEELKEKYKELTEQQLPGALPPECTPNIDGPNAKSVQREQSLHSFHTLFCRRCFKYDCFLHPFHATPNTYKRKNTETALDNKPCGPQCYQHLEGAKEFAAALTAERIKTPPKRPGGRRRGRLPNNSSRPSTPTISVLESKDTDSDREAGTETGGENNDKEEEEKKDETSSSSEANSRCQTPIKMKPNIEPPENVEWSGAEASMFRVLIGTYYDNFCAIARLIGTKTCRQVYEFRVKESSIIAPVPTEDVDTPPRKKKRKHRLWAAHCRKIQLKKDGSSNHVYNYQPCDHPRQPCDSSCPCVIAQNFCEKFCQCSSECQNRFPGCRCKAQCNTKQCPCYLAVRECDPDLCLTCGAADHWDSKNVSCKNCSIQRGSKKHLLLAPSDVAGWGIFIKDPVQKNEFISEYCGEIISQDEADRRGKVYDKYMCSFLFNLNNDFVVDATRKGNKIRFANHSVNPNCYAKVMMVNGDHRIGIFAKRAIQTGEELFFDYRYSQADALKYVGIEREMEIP

CCCc1cc(C)[nH]c(=O)c1CNC(=O)c1cc(-c2ccnc(N3CCN(C)CC3)c2)cc2c1cnn2C(C)C
log2FC [1]: 1.01 | log2FC [2]: 0.69 | log2FC [3]: 0.53 | log2FC [4]: -0.86 | log2FC [5]: 0.56 | log2FC [6]: -0.4 | log2FC [7]: -0.42 | log2FC [8]: -0.42 | log2FC [9]: -0.75

OC[C@H]1O[C@@H](n2cnc3cc(Cl)c(Cl)cc32)[C@H](O)[C@@H]1O
log2FC [10]: 2.03 | log2FC [11]: 0.82 | log2FC [12]: 0.55 | log2FC [13]: 0.51 | log2FC [14]: 0.49 | log2FC [15]: 0.48 | log2FC [16]: -0.43 | log2FC [17]: -0.43 | log2FC [18]: -0.51 | log2FC [19]: -0.54 | log2FC [20]: -0.56 | log2FC [21]: -0.58 | log2FC [22]: -0.59 | log2FC [23]: -0.62 | log2FC [24]: -0.68
